Results from ChEMBL document CHEMBL1208782, “Synthesis and pharmacological validation of a novel series of non-steroidal FXR agonists” (Bioorg Med Chem Lett, 2010).
Active and inactive are the calls of the source. No cut-off for these calls is given here.

Tests used:
[1] = biological target: T1, Bile acid receptor (Homo sapiens, UniProt Q96RI1); experiment: Agonist activity at human GST-fused FXR LBD assessed as cofactor peptide interaction with receptor ligand binding domain by FRET assay
T1 sequence (Q96RI1 whole entry): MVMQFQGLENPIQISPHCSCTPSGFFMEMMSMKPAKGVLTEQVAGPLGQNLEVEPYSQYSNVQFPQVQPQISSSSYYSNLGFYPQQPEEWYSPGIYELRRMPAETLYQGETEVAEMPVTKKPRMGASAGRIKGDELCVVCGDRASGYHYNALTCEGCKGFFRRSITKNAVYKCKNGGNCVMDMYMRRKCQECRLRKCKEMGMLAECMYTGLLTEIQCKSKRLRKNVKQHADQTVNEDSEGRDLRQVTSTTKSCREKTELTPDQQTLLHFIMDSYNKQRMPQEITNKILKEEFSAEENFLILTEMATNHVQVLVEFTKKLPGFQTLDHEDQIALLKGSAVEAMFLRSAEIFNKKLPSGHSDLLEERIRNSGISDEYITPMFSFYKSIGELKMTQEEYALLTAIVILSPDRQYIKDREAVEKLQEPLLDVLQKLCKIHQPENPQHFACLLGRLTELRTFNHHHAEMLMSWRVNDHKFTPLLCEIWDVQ

[2] = biological target: T2, Vitamin D3 receptor (Homo sapiens) (UniProt P11473); experiment: Agonist activity at VDR-LBD expressed in HEK293 cells assessed as Gal4-DBD interaction by cellular mammalian one hybrid assay relative to vitamin D; type: functional, cell-based
T2 sequence (whole entry): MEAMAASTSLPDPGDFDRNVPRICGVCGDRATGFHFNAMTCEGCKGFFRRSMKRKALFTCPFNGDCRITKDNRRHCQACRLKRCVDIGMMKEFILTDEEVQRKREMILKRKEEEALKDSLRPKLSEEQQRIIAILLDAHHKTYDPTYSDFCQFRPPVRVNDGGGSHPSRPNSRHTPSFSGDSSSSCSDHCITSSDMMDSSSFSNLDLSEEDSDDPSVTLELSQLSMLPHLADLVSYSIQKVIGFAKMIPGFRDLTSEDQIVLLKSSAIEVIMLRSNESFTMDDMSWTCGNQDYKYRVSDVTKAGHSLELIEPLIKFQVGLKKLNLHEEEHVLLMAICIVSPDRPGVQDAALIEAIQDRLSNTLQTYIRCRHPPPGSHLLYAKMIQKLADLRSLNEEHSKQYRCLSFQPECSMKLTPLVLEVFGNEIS

[3] = biological target: T3, Bile acid receptor (Homo sapiens) (UniProt Q96RI1); experiment: Agonist activity at human […] FXR LBD expressed in HEK293 cells coexpressing GAL4-DNA bindig domain and pFRluc by mammalian one-hybrid assay relative to GW-4064; type: functional, cell-based
T3 sequence (whole entry): T1 sequence (Q96RI1 whole entry)

[4] = biological target: T4, Androgen receptor (Homo sapiens) (UniProt P10275); experiment: Agonist activity at androgen receptor-LBD expressed in HEK293 cells assessed as Gal4-DBD interaction by cellular mammalian one hybrid assay relative to androgen; type: functional, cell-based
T4 sequence (whole entry): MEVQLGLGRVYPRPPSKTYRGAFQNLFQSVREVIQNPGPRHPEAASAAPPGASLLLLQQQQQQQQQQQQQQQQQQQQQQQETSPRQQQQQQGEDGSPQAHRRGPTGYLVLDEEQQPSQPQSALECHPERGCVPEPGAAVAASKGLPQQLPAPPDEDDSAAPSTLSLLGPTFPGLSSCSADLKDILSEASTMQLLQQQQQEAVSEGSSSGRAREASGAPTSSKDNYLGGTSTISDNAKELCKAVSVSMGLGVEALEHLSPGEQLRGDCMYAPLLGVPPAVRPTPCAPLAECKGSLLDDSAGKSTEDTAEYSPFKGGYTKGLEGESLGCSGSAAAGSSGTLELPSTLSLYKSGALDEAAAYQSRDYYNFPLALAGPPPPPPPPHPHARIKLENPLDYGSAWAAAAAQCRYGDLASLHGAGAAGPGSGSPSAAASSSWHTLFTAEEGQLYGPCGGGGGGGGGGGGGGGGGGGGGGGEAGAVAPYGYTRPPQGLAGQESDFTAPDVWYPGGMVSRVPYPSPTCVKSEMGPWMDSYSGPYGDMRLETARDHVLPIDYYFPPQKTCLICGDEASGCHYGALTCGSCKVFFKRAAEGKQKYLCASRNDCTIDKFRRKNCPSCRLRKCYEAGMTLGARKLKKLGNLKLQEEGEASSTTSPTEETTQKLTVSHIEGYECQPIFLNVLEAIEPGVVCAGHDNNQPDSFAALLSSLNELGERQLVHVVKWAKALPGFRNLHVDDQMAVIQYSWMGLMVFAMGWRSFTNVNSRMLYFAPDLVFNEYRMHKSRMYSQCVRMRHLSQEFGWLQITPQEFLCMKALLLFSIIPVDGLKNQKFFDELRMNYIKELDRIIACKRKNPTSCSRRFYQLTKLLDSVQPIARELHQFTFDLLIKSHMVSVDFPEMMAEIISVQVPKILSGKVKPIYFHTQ

[5] = Plasma concentration in db/db mouse at 1 mg/kg, iv after 90 mins; type: ADME, organism-based; set-up: dose 1 mg/kg, route intravenous; conditions: read-out: Drug uptake
In short: (§1)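 Single dose to mice, 5 mg/kg po or 1 mg/kg iv. Plasma was sampled at 5, 10, 30, 90 and 240 min. Only parent compound was measured, in ng/mL.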

[6] = Plasma concentration in db/db mouse at 5 mg/kg, po after 5 mins; type: ADME, organism-based; set-up: dose 5 mg/kg, route oral; conditions: read-out: Drug uptake; in short: as §1
[7] = biological target: Estrogen receptor (Homo sapiens, UniProt P03372); experiment: Agonist activity at ERalpha-LBD expressed in HEK293 cells assessed as Gal4-DBD interaction by cellular mammalian one hybrid assay; type: functional, cell-based
Sequence of Estrogen receptor (P03372 whole entry, the tested form may be a part): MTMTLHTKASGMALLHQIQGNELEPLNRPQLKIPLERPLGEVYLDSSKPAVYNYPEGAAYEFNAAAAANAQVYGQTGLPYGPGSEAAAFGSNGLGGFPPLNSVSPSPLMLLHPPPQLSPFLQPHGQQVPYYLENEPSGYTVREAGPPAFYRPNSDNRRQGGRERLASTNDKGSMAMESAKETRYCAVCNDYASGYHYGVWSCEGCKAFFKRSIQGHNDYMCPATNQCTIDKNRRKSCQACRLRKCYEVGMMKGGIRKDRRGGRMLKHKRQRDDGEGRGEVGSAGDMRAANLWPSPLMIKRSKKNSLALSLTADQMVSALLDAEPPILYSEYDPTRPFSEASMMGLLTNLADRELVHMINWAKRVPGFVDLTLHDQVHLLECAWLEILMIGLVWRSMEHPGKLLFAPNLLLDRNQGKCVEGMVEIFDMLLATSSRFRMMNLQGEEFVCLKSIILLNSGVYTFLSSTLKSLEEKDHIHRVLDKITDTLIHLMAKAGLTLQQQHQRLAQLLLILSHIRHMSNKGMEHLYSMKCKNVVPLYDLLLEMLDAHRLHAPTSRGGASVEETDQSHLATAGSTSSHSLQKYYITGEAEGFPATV

[8] = Clearance in db/db mouse at 5 mg/kg, po; type: ADME, organism-based; set-up: dose 5 mg/kg, route oral; conditions: in vivo
In short: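 Mice received a single dose of 5 mg/kg po or 1 mg/kg iv. Plasma was sampled at 5, 10, 30, 90 and 240 min and the parent compound alone was measured (ng/mL). Clearance (mL/h/kg), Vd (mL/kg) and oral bioavailability were derived from these plasma profiles.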

[9] = system: Liver; experiment: Drug level in db/db mouse liver measured metabolites as carboxylic acid at 5 mg/kg, po after 240 mins; type: ADME, organism-based; set-up: dose 5 mg/kg, route oral; conditions: in vivo, 4 h
In short: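 Mice got a single dose, 5 mg/kg po or 1 mg/kg iv. Liver and bile were sampled 240 min after dosing. Parent carboxylic acid, its acyl-glucuronide and its taurine amide were quantified separately, in ng/mL. Glucuronide identity was confirmed by glucuronidase digestion of bile or bile extracts, which regenerated the parent.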

[10] = Plasma concentration in db/db mouse at 5 mg/kg, po after 10 mins; type: ADME, organism-based; set-up: dose 5 mg/kg, route oral; conditions: read-out: Drug uptake; in short: as §1
[11] = Drug level in db/db mouse liver at 25 mg/kg bid after 4 hrs by LC/MS-MS analysis; type: ADME, organism-based; set-up: dose 25 mg/kg; conditions: read-out: Drug uptake
In short: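 db/db mice were dosed twice daily for 12 days. Plasma and liver concentrations were determined 4 h and 24 h after the last administration.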

[12] = Plasma concentration in db/db mouse at 1 mg/kg, iv after 5 mins; type: ADME, organism-based; set-up: dose 1 mg/kg, route intravenous; conditions: read-out: Drug uptake; in short: as §1
[13] = system: Mus musculus; experiment: Reduction in total plasma cholesterol level in db/db mouse at 1-25 mg/kg bid after 12 days; type: functional, organism-based
In short: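 C57BL/KSK-mLep^db/mLep^db mice were dosed orally at 1, 5 and 25 mg/kg b.i.d. for 12 days. Total plasma triglycerides and total plasma cholesterol were measured, with cholesterol reported as mg/dl. Significance was given at p<0.05, <0.01 and <0.001 levels.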

Row | EC50 [1] | Efficacy [2] | Efficacy [3] | Efficacy [4] | concentration at 1.5 h [5] | concentration at 5 min [6] | EC50 [7] | CL/F [8] | Drug uptake [9] | concentration at 10 min [10] | concentration at 4 h [11] | concentration at 5 min [12] | SMILES | Activity [13]
1 | 3 nM | 0% | 79% | 0% | – | – | – | – | – | – | – | – | CN(Cc1cccc(C(=O)O)c1)c1ccc(OCc2c(-c3c(Cl)cccc3Cl)noc2C2CC2)nc1C(F)(F)F | –
2 | 12 nM | 0% | 81% | 0% | 398 ng/mL | 427 ng/mL | > 10000 nM | 67.9 mL/min/kg | 257 ng/mL | 283 ng/mL | 14.8 µM | 745 ng/mL | CN(Cc1ccc(C(=O)O)cc1)c1ccc(OCc2c(-c3c(Cl)cccc3Cl)noc2C2CC2)nc1C(F)(F)F | Active
3 | 22 nM | 0% | 75% | 0% | 122 ng/mL | 57 ng/mL | > 10000 nM | 104 mL/min/kg | 1512 ng/mL | 92 ng/mL | 10.4 µM | 1620 ng/mL | CC(C)c1onc(-c2c(Cl)cccc2Cl)c1COc1ccc(N(C)Cc2ccc(C(=O)O)cc2)c(C(F)(F)F)n1 | Active
